Reference: ChEMBL document CHEMBL3779802, “Synthesis of hybrid 4-deoxypodophyllotoxin-5-fluorouracil compounds that inhibit cellular migration and induce cell cycle arrest” (Bioorg Med Chem Lett, 2016)
Active and inactive are the calls of the source. The rule behind the calls is not given here.

How the values were obtained:
HeLa = experiment: Cytotoxicity against human HeLa cells assessed as growth inhibition after 48 hrs by MTT assay; format: functional, cell-based
Summary of the method: (§1)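 MTT assay with 48 h drug exposure on HeLa, A549, HCT-8 and HepG2 tumour cells and normal lung fibroblast WI-38. IC50 reported as the mean of three independent experiments.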

A549 [1] = experiment: Cytotoxicity against human A549 cells assessed as growth inhibition after 48 hrs by MTT assay; format: functional, cell-based; settings: A549, 48 h; summary of the method: as §1
[2] = Cytotoxicity against human HCT8 cells assessed as growth inhibition after 48 hrs by MTT assay; format: functional, cell-based; settings: HCT-8, 48 h; summary of the method: as §1
HepG2 = experiment: Cytotoxicity against human HepG2 cells assessed as growth inhibition after 48 hrs by MTT assay; format: functional, cell-based; settings: HepG2, 48 h; summary of the method: as §1
[3] = Cytotoxicity against human WI38 cells assessed as growth inhibition after 48 hrs by MTT assay; format: cell-based; settings: WI-38, 48 h; summary of the method: as §1
A549 [4] = experiment: Induction of apoptosis in human A549 cells assessed as nuclear fragmentation at 0.3 to 1 uM after 24 hrs by DAPI staining based fluorescence microscopy; format: functional, cell-based
Summary of the method: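 A549 cells treated with 0, 0.3 or 1 μM for 24 h, stained with DAPI and viewed by fluorescence microscopy at 200×. Nuclei scored for fragmentation and loss of normal morphology.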

A549 [5] = experiment: Cell cycle arrest in human A549 cells assessed as accumulation at G2/M phase after 24 hrs by propidium iodide staining based flow cytometry; format: functional
A549 [6] = experiment: Cell cycle arrest in human A549 cells assessed as accumulation at G1 phase at 0.1 uM after 24 hrs by propidium iodide staining based flow cytometry (reference value: 58.3%); format: functional
A549 [7] = experiment: Cell cycle arrest in human A549 cells assessed as accumulation at G1 phase at 0.5 uM after 24 hrs by propidium iodide staining based flow cytometry (reference value: 58.3%); format: functional
A549 [8] = experiment: Cell cycle arrest in human A549 cells assessed as accumulation at S phase at 0.1 uM after 24 hrs by propidium iodide staining based flow cytometry (reference value: 19.3%); format: functional
A549 [9] = experiment: Cell cycle arrest in human A549 cells assessed as accumulation at S phase at 0.5 uM after 24 hrs by propidium iodide staining based flow cytometry (reference value: 19.3%); format: functional
A549 [10] = experiment: Cell cycle arrest in human A549 cells assessed as accumulation at G2/M phase at 0.1 uM after 24 hrs by propidium iodide staining based flow cytometry (reference value: 22.4%); format: functional
A549 [11] = experiment: Cell cycle arrest in human A549 cells assessed as accumulation at G2/M phase at 0.5 uM after 24 hrs by propidium iodide staining based flow cytometry (reference value: 22.4%); format: functional
A549 [12] = experiment: Upregulation of cyclinB1 expression in human A549 cells at 0.5 to 2 uM after 24 hrs by Western blot analysis; format: functional, cell-based
Summary of the method: (§2)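 Western blot for cdc2, p-cdc2 and cyclin B1 in A549 cells treated with vehicle, 0.5 or 2 μM for 24 h.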

A549 [13] = experiment: Upregulation of cdc2 expression in human A549 cells at 0.5 to 2 uM after 24 hrs by Western blot analysis; format: functional, cell-based; summary of the method: as §2
A549 [14] = experiment: Downregulation of p-cdc2 expression in human A549 cells at 0.5 to 2 uM after 24 hrs by Western blot analysis; format: functional, cell-based; summary of the method: as §2
A549 [15] = experiment: Antimigratory activity in human A549 cells at 1 uM after 12 hrs by crystal violet staining based transwell migration assay; format: functional; settings: A549, 12 h
Summary of the method: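 Transwell migration of A549 cells exposed to vehicle, 0.3 or 1 μM for 12 h. Stained migrated cells imaged at 200× and counted. Inhibition expressed relative to untreated control; mean ± SD of three independent experiments.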

A549 [16] = experiment: Upregulation of TIMP-1 expression in human A549 cells at 0.5 to 2 uM after 24 hrs by Western blot analysis; format: functional, cell-based
A549 [17] = experiment: Downregulation of MMP-9 expression in human A549 cells at 0.5 to 2 uM after 24 hrs by Western blot analysis; format: functional, cell-based
A549 [18] = experiment: Upregulation of TIMP-1 expression in human A549 cells at 0.1 to 5 uM after 24 hrs by ELISA; format: functional, cell-based
A549 [19] = experiment: Downregulation of MMP-9 expression in human A549 cells at 0.1 to 5 uM after 24 hrs by ELISA; format: functional, cell-based
Summary of the method: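 MMP-9 in A549 cells measured by ELISA after 24 h exposure to 0, 0.1, 0.5, 1.5 or 5.0 μM. Mean ± SD, n = 3.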

A549 [20] = experiment: Cell cycle arrest in human A549 cells assessed as decrease in cell level at G1 phase after 24 hrs by propidium iodide staining based flow cytometry; format: functional

| Compound | IC50 (HeLa) [µM] | IC50 (A549 [1]) [µM] | IC50 [2] [µM] | IC50 (HepG2) [µM] | IC50 [3] [µM] | also measured |
| --- | --- | --- | --- | --- | --- | --- |
| COc1cc([C@@H]2c3cc4c(cc3C[C@H]3COC(=O)[C@@H]32)OCO4)cc(OC)c1OC(=O)CCC(=O)NCCCCCCNC(=O)Cn1cc(F)c(=O)[nH]c1=O | 4.03 | 0.27 | 1.01 | 0.45 | 114 | Activity (A549 [4]): Active; Activity (A549 [5]): Dose-dependent effect; Activity (A549 [6]): 7.7%; Activity (A549 [7]): 0.1%; Activity (A549 [8]): 45.1%; Activity (A549 [9]): 35.4%; Activity (A549 [10]): 47.2%; Activity (A549 [11]): 64.5%; Activity (A549 [12]): Active; Activity (A549 [13]): Active; Activity (A549 [14]): Active; inhibition at 1 µM (A549 [15]): 47%; Activity (A549 [16]): Active; Activity (A549 [17]): Active; Activity (A549 [18]): Active; Activity (A549 [19]): Active; Activity (A549 [20]): Dose-dependent effect |
| COc1cc([C@@H]2c3cc4c(cc3C[C@H]3COC(=O)[C@@H]32)OCO4)cc(OC)c1OC(=O)NCCCNC(=O)Cn1cc(F)c(=O)[nH]c1=O | 15.8 | 11.7 | 5.26 | > 100 | 109 | – |
| COc1cc([C@@H]2c3cc4c(cc3C[C@H]3COC(=O)[C@@H]32)OCO4)cc(OC)c1O [4'-DEMETHYLDEOXYPODOPHYLLOTOXIN] | – | 3.9 | 9.81 | 16.5 | 78.5 | – |
| COc1cc([C@@H]2c3cc4c(cc3C[C@H]3COC(=O)[C@@H]32)OCO4)cc(OC)c1OC(=O)N1CCN(C(=O)Cn2cc(F)c(=O)[nH]c2=O)CC1 | 11.2 | 2.41 | 17.6 | 14.3 | 121 | – |
| COc1cc([C@@H]2c3cc4c(cc3C[C@H]3COC(=O)[C@@H]32)OCO4)cc(OC)c1OC(=O)NCCCCNC(=O)Cn1cc(F)c(=O)[nH]c1=O | 9.58 | 23.9 | 8.53 | 22.3 | 85.5 | – |
| COc1cc([C@@H]2c3cc4c(cc3C[C@H]3COC(=O)[C@@H]32)OCO4)cc(OC)c1OC(=O)CCC(=O)N1CCN(C(=O)Cn2cc(F)c(=O)[nH]c2=O)CC1 | 15 | 1.35 | 9.01 | 11.5 | 112 | – |
| COc1cc([C@@H]2c3cc4c(cc3C[C@H]3COC(=O)[C@@H]32)OCO4)cc(OC)c1OC(=O)NCCCCCCNC(=O)Cn1cc(F)c(=O)[nH]c1=O | 13.2 | 0.14 | 2.04 | 11.7 | 87 | – |
| COc1cc([C@@H]2c3cc4c(cc3[C@@H](O[C@@H]3O[C@@H]5CO[C@@H](C)O[C@H]5[C@H](O)[C@H]3O)[C@H]3COC(=O)[C@H]23)OCO4)cc(OC)c1O [ETOPOSIDE] | 12.1 | 23.9 | 10.9 | 27.1 | 35.8 | – |
| O=c1[nH]cc(F)c(=O)[nH]1 [FLUOROURACIL] | – | – | 32.3 | 41.6 | 38.9 | – |
| COc1cc([C@@H]2c3cc4c(cc3C[C@H]3COC(=O)[C@@H]32)OCO4)cc(OC)c1OC(=O)N1CCN(CCCCn2cc(F)c(=O)[nH]c2=O)CC1 | 13.2 | 2.14 | 9.18 | 20.2 | 104 | – |
